# Measurements reported in ChEMBL document CHEMBL4513216, “Probing the Open Global Health Chemical Diversity Library for Multistage-Active Starting Points for Next-Generation Antimalarials” (ACS Infect Dis, 2020).
# Test: Toxicity liver stage against HepG2, at 10uM
# Assay type: cell-based
# Design: test concentration 10 uM, cell line HepG2-A16-CD81EGFP
# Details: human, HepG2-A16-CD81EGFP cells; read-out: INHIBITION
# Procedure, shortened: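 Uninfected HepG2-A16-CD81EGFP cells, 3 × 10^3 per well, 1536-well, plated on prespotted compound at 10 μM final, parasite-free screening media added to match infected plates; puromycin 10 μM positive, DMSO 0.5% negative; run in parallel with 48 h PbLuc assay at 37 °C, 5% CO2; viability by CellTiter-Glo luminescence, normalized to controls.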
row,Compound,cytotoxicity at 10 µM [%]
1,COc1ccc(C(=O)C2CCCN(Cc3ccon3)C2)c(OC)c1 (stereo not drawn),-4.46
2,Cn1ccnc1CCNS(=O)(=O)c1cccnc1,10.7
3,c1ccc(C(CC2CN(Cc3ncc[nH]3)CCO2)c2ccccc2)cc1 (stereo not drawn),-0.73
4,CCC[C@@H](NC(N)=O)C(=O)N1Cc2ccccc2-c2ccccc2C1,5.17
5,CC(C)CCC(C)NC(=O)CN1C=Nc2ccccc2S1(=O)=O (stereo not drawn),-1.64
6,O=C1CCc2cc(-c3csc(CCN4CCOC4=O)n3)ccc2N1,-12.2
7,COCCNC(=O)[C@H]1CN(Cc2csc(C)n2)C[C@H]2OCC[C@@H]12,9.9
8,O=C(Cc1ccccn1)N1CCC(O)(Cn2ccc3ccncc32)CC1,-5.24
9,CCc1nc(C2CCCN2C(=O)CCc2cscn2)no1 (stereo not drawn),-3.12
10,O=C(CCc1ccc(-n2cnnn2)cc1)Nc1nncs1,-1.14
11,CCNC(=O)CNCc1c(C(C)C)nn(C)c1N1CCOCC1,-6.45
12,CC(C)c1ncncc1C(=O)NCCN1CCCCC1C (stereo not drawn),-6.06
13,Cc1cnc(CNc2ccc(C(=O)NCc3ccco3)cc2C)o1,-4.51
14,O=C1CCC(c2ccc(Cl)cc2)=NN1CN1CCSCC1,34.4
15,CC(=O)Nc1nc(CN2CCn3c(C)nnc3C2)cs1,-1.68
16,Cc1ccc(NC2(C(=O)NCCCN)CCCC2)cc1,1.58
17,Fc1cccc(C2(CNC3CCOC4(CCOCC4)C3)CCOCC2)c1 (stereo not drawn),0.616
18,CN(Cc1cccnc1)CC1CCOc2ccccc2C1 (stereo not drawn),-4.92
19,Cc1sc2nc(SC(C)c3nc(C(C)C)no3)nc(N)c2c1C (stereo not drawn),-2.4
20,CN(Cc1ncc(-c2ccccc2)o1)C1CCCN(c2cccnn2)C1 (stereo not drawn),-29.1
21,CN(Cc1ccc(N2CCOCC2)cc1)C(=O)Cn1cccnc1=O,-18.4

row,Compound,cytotoxicity at 10 µM [%]
1,CSCCCN1C[C@H](NC(=O)c2cnn(C)c2)[C@@H](C2CC2)C1,4.43
2,CC(C)c1nc(CN(C)Cc2ncccc2C(=O)O)cs1,-15.3
3,CCOCC1CN(CCOc2ccc(Cl)cc2)Cc2c1cnn2C (stereo not drawn),-109
4,Cn1ccc(C(=O)N2C[C@@H]3CCN(c4cnccn4)C[C@@H]3C2)n1,-106
5,CC(C)NC(=O)N[C@H]1C[C@@H](c2nc(-c3ccncc3)no2)N(C)C1,-2.8
6,Cc1nc(CNCc2c(C(C)C)nn(C)c2N2CCOCC2)cs1,-2.51
7,Cc1nnc(SCCNC(=O)CC2CCc3ccccc32)s1 (stereo not drawn),-3.13
8,O=C(N[C@@H]1CCNC[C@H]1O)c1ccc(O)c(Cl)c1,-5.46
9,CN1CCN(C(=O)c2cn3ccsc3n2)[C@H]2CS(=O)(=O)C[C@H]21,-1.27
10,Cc1c(OCC(=O)NCc2ccccc2)c(=O)ccn1C,-49.9
11,CCCn1nc(C)c(CN2CC3(CCOC3)CCC2=O)c1C (stereo not drawn),4.28
12,CC(=O)Nc1nc(CS(=O)(=O)CCCc2ccccc2)cs1,-1.2
13,CN1CCCC(Cc2cncc(C(=O)NCC3CC3)c2)C1 (stereo not drawn),-3.99
14,Cc1ccc(OCCCC(=O)NC(C)c2nnc3n2CCC3)cc1 (stereo not drawn),-15
15,COCC1CN(C(=O)Nc2cc(C(F)(F)F)ccc2F)CCO1 (stereo not drawn),4.24
16,CN(Cc1ccco1)C[C@H]1OC[C@@H]2CCN(Cc3cccs3)C[C@@H]21,8.11
17,COC[C@@H]1CCC[C@@]12CN(C(=O)N(C)C)CCO2,-102
18,Brc1ccc(CNCc2nnc3n2CCCCC3)s1,-0.254
19,CCOc1cc(C)c(-c2cc(N)[nH]n2)cc1OCC,-7.27
20,COCCN(CCC#N)S(=O)(=O)c1ccc(F)cc1Cl,2.13
21,O=C(Cn1cc(I)cn1)Nc1cccnc1,-2.59

row,Compound,cytotoxicity at 10 µM [%]
1,CSc1ncc(CNCC2(N3CCCCC3)Cc3ccccc3C2)cn1,5.07
2,OCc1csc(N2CCCC(CO)(Cc3cccc(Cl)c3)C2)n1 (stereo not drawn),8.87
3,CCSCCC(=O)N1CCc2[nH]nc(COc3ccccc3)c2C1,-2.19
4,Cc1ccc(S(=O)(=O)N2C[C@H]3C[C@H](NC(=O)c4cc[nH]n4)[C@H]3C2)cc1,81.4
5,Cc1ncc2c(n1)CN(Cc1nc(-c3ccco3)oc1C)CC2,2.2
6,O=C(c1ccco1)N1CCn2cc(CN3CCCC3)nc2C1,-78.9
7,C=c1ccoc1=C1NN=C(CNCCn2cc(C)cn2)O1,1.12
8,Cc1ccsc1-c1nnc(SCC(=O)O)n1C(C)c1ccccc1 (stereo not drawn),-4.65
9,c1csc(CN2CC[C@H]3C[C@H](c4ccncn4)O[C@@H]3C2)c1,1.17
10,O=C(COCC1CC1)Nc1ccn(Cc2cccc3cccnc23)n1,13.9
11,O=C(CS(=O)(=O)Cc1nnnn1C1CC1)NCCc1ccccc1,2.92
12,Cc1noc(C)c1C(=O)NCc1ccc(N2CCCCCC2)nc1,2.76
13,Cc1ccc(NC2CCN(C(=O)CCNS(C)(=O)=O)CC2)nn1,-5.58
14,Cn1cc(CN2CCC3(CCCN3S(C)(=O)=O)CC2)cn1,1.59
15,OCCNc1cc(-c2ccncc2)ncn1,-7.88
16,Cc1cc(NC(=O)NC2CCN(C(C)C)CC2)c2ncccc2c1,9.67
17,COc1ccccc1C1(CNc2snc(Cl)c2C#N)CCOCC1,10.2
18,Cc1noc(C)c1CN1CCc2ncc(CN3CCCC3)n2CC1,0.78
19,O=C(Nc1cccnc1)c1ccc(-n2cncn2)nn1,4.48
20,CN(C)CCOCC1CN(C(=O)c2ccsc2)Cc2ccnn2C1 (stereo not drawn),-0.0653
21,Cc1nnc(CSc2n[nH]c(-c3ccccn3)n2)o1,5.81

row,Compound,cytotoxicity at 10 µM [%]
1,CC(C)(C)n1ncc2c1CCCC2NCc1cccc2c1OCCO2 (stereo not drawn),-2.69
2,Cc1ccccc1SC1CCN(C(=O)C2CNCC(=O)N2)CC1 (stereo not drawn),-3.81
3,CC(C)C[C@@H](CO)n1cc(-c2cncnc2)nn1,-0.268
4,CCCn1cnnc1CNC(=O)C1COc2ccc(OC)cc2C1 (stereo not drawn),-2.06
5,CCCN(Cc1nnnn1C1CC1)CC1COc2ccccc2O1 (stereo not drawn),2.04
6,Cc1cc(C2CCCN(CCCNS(C)(=O)=O)C2)n[nH]1 (stereo not drawn),-5.2
7,CN1CCCC1CCNC(=O)c1ccccc1-n1cnc(CN)c1 (stereo not drawn),8.6
8,OC1(c2ccc(F)cc2)CCN(Cc2ccccc2N2CCCC2)CC1,20.5
9,Cc1noc(C)c1C(=O)N(Cc1ccsc1)CC1CCCO1 (stereo not drawn),3.91
10,CNc1cccc(C2CN(C(=O)CNS(C)(=O)=O)CCO2)n1 (stereo not drawn),-2.24
11,CCC(O)Cn1cc(C2=CCN(Cc3cc(O)nc(C)n3)CC2)cn1 (stereo not drawn),-9.2
12,Cc1cccc(N2CCN(C(=O)CN3CCC(C(N)=O)CC3)CC2)c1,4.52
13,Cc1cc(C(=O)Nc2cnn(CC(=O)NC3CCCC3)c2)c(C)s1,3.07
14,O=S(=O)(NC1CCC12CCN(CC1CC1)CC2)c1ccccc1 (stereo not drawn),-7.82
15,Cc1cc(CN(C)C2CCCN(Cc3noc(C4CC4)n3)C2)on1 (stereo not drawn),-1.68
16,CCS(=O)(=O)N1CCCn2nnc(CNC(C)=O)c2C1,-113
17,c1ccc(-c2nnc(C3CCCN(CC4CCCCC4)C3)o2)nc1 (stereo not drawn),-28.5
18,CCOc1ncccc1C(=O)N(C)Cc1ncc(C)c(OC)c1C,3.06
19,C1CC(CN2CCc3c(nnn3CC3CC3)C2COCC2CC2)C1 (stereo not drawn),7.61
20,CC(=O)NCCNC(=O)C1(Oc2cccnc2C)CCNCC1,3.24
